Test results published in ChEMBL document CHEMBL2034842, “Synthesis, anti-Candida activity, and cytotoxicity of new (4-(4-iodophenyl)thiazol-2-yl)hydrazine derivatives” (Eur J Med Chem, 2012).
Converted amounts (≈) assume the structure as drawn.

Key:
[1] = tested on: Escherichia coli; experiment: Antibacterial activity against Escherichia coli after 18 to 22 hrs by […]; type: functional
[2] = tested on: Proteus vulgaris; experiment: Antibacterial activity against Proteus vulgaris after 18 to 22 hrs by […]; type: functional
[3] = tested on: Klebsiella aerogenes; experiment: Antibacterial activity against Enterobacter aerogenes after 18 to 22 hrs by […]; type: functional
[4] = tested on: Klebsiella pneumoniae; experiment: Antibacterial activity against Klebsiella pneumoniae after 18 to 22 hrs by […]; type: functional
[5] = tested on: Staphylococcus aureus; experiment: Antibacterial activity against Staphylococcus aureus after 18 to 22 hrs by […]; type: functional
[6] = tested on: Staphylococcus warneri; experiment: Antibacterial activity against Staphylococcus warneri after 18 to 22 hrs by […]; type: functional
[7] = tested on: Streptococcus pyogenes; experiment: Antibacterial activity against Streptococcus pyogenes after 18 to 22 hrs by […]; type: functional
[8] = tested on: Enterococcus faecalis; experiment: Antibacterial activity against Enterococcus faecalis after 18 to 22 hrs by […]; type: functional
[9] = tested on: Candida albicans; experiment: Antifungal activity against 10 strains of Candida albicans after 24 hrs by […]; type: functional
[10] = tested on: Pichia kudriavzevii; experiment: Antifungal activity against 3 strains of Candida krusei after 24 hrs by […]; type: functional
[11] = tested on: Candida parapsilosis; experiment: Antifungal activity against 4 strains of Candida parapsilosis after 24 hrs by […]; type: functional; conditions: Lodderomyces parapsilosis
[12] = tested on: [Candida] sake; experiment: Antifungal activity against 2 strains of Candida sake after 24 hrs by […]; type: functional; conditions: Fermentozyma sake
[13] = tested on: Nakaseomyces glabratus; experiment: Antifungal activity against 4 strains of Candida glabrata after 24 hrs by […]; type: functional
[14] = tested on: Candida tropicalis; experiment: Antifungal activity against 4 strains of Candida tropicalis after 24 hrs by […]; type: functional
[15] = tested on: HEp-2; experiment: Antiproliferative activity against human Hep2 cells assessed as cell survival fraction after 24 hrs by MTT assay; type: cell-based; conditions: HEp-2, 24 h
Summary of the method: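 Hep2 laryngeal carcinoma cells seeded in triplicate at 1 × 10^5/well in serum-free DMEM. Exposed 24 h at 37 °C, 5% CO2, to six concentrations ([…]); DMSO ≤0.5%. MTT reagent added for 2 h at 37 °C, then detergent for 2 h at room temperature in the dark. OD550 minus OD650 read. EC50 from ≥3 independent experiments.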

[16] = Antiproliferative activity against human Hep2 cells assessed as cell survival fraction at 100 ug/mL after 24 hrs by MTT assay; type: cell-based; conditions: HEp-2 cells, read-out: Survival
Summary of the method: (§1)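 Hep2 (human laryngeal carcinoma) cells maintained in DMEM + 10% FBS + 1% pen/strep, 37 °C, 5% CO2. Seeded in triplicate at 1 × 10^5/well in serum-free medium and exposed 24 h at 37 °C to six compound concentrations (100–0.05). DMSO stock diluted in medium, final DMSO ≤0.5%. MTT reagent added for 2 h at 37 °C, then detergent for 2 h at RT in the dark. Read as OD550 minus OD650.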

[17] = Antiproliferative activity against human Hep2 cells assessed as cell survival fraction at 50 ug/mL after 24 hrs by MTT assay; type: cell-based; conditions: HEp-2 cells, read-out: Survival; summary of the method: as §1
[18] = Antiproliferative activity against human Hep2 cells assessed as cell survival fraction at 10 ug/mL after 24 hrs by MTT assay; type: cell-based; conditions: HEp-2 cells, read-out: Survival; summary of the method: as §1
[19] = Antiproliferative activity against human Hep2 cells assessed as cell survival fraction at 5 ug/mL after 24 hrs by MTT assay; type: cell-based; conditions: HEp-2 cells, read-out: Survival; summary of the method: as §1
[20] = Antiproliferative activity against human Hep2 cells assessed as cell survival fraction at 0.5 ug/mL after 24 hrs by MTT assay; type: cell-based; conditions: HEp-2 cells, read-out: Survival; summary of the method: as §1
[21] = Antiproliferative activity against human Hep2 cells assessed as cell survival fraction at 0.05 ug/mL after 24 hrs by MTT assay; type: cell-based; conditions: HEp-2 cells, read-out: Survival; summary of the method: as §1
[22] = tested on: HEp-2; experiment: Cytotoxicity against human Hep2 cells assessed as cell survival fraction after 24 hrs by trypan blue exclusion method; type: cell-based; conditions: HEp-2, 24 h
Summary of the method: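 Hep2 cells in DMEM with 10% FBS and 1% penicillin-streptomycin, at 37 °C, 5% CO2, grown to 60–70% confluency. Seeded at 1 × 10^5/mL and exposed 24 h to six concentrations ([…]); DMSO ≤0.5%. Controls were cells alone, cells with DMSO, and 1 mM nitroprusside. Scraped cells mixed 1:1 with 0.4% trypan blue; blue cells counted as dead by hemocytometer, two operators. EC50 from ≥3 independent experiments.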

[23] = Cytotoxicity against human Hep2 cells assessed as cell survival fraction at 100 ug/mL after 24 hrs by trypan blue exclusion method; type: cell-based; conditions: HEp-2 cells, read-out: Survival
Summary of the method: (§2)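 Hep2 cells grown in DMEM + 10% FBS + 1% pen/strep at 37 °C, 5% CO2, used at 60–70% confluency. Exponential-phase cells (1 × 10^5/mL) incubated 24 h with six concentrations (100–0.05), final DMSO ≤0.5%. Controls were cells alone or cells + DMSO, with 1 mM sodium nitroprusside as positive control. Cells scraped off, mixed 1:1 with 0.4% trypan blue and counted on a hemocytometer by two operators. Blue cells were scored dead; results given as % viable cells.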

[24] = Cytotoxicity against human Hep2 cells assessed as cell survival fraction at 50 ug/mL after 24 hrs by trypan blue exclusion method; type: cell-based; conditions: HEp-2 cells, read-out: Survival; summary of the method: as §2
[25] = Cytotoxicity against human Hep2 cells assessed as cell survival fraction at 10 ug/mL after 24 hrs by trypan blue exclusion method; type: cell-based; conditions: HEp-2 cells, read-out: Survival; summary of the method: as §2
[26] = Cytotoxicity against human Hep2 cells assessed as cell survival fraction at 5 ug/mL after 24 hrs by trypan blue exclusion method; type: cell-based; conditions: HEp-2 cells, read-out: Survival; summary of the method: as §2
[27] = Cytotoxicity against human Hep2 cells assessed as cell survival fraction at 0.5 ug/mL after 24 hrs by trypan blue exclusion method; type: cell-based; conditions: HEp-2 cells, read-out: Survival; summary of the method: as §2
[28] = Cytotoxicity against human Hep2 cells assessed as cell survival fraction at 0.05 ug/mL after 24 hrs by trypan blue exclusion method; type: cell-based; conditions: HEp-2 cells, read-out: Survival; summary of the method: as §2

Row | Compound | MIC [1] [µg/mL] | MIC [9] [µg/mL] | MIC [10] [µg/mL] | MIC [11] [µg/mL] | MIC [12] [µg/mL] | MIC [13] [µg/mL] | MIC [14] [µg/mL] | EC50 [15] [µg/mL] | viability at 24 h, 100 ug/mL [16] [%] | viability at 24 h, 50 ug/mL [17] [%] | viability at 24 h, 10 ug/mL [18] [%] | viability at 24 h, 5 ug/mL [19] [%] | viability at 24 h, 0.5 ug/mL [20] [%] | viability at 24 h, 0.05 ug/mL [21] [%] | viability at 24 h, 100 ug/mL [23] [%] | viability at 24 h, 50 ug/mL [24] [%] | viability at 24 h, 10 ug/mL [25] [%] | viability at 24 h, 5 ug/mL [26] [%] | viability at 24 h, 0.5 ug/mL [27] [%] | viability at 24 h, 0.05 ug/mL [28] [%] | further results
1 | CC1CC/C(=N\Nc2nc(-c3ccc(I)cc3)cs2)C1 (stereo not drawn) | 32 (≈ 80.5 µM) | 0.25 (≈ 0.629 µM) | 2 (≈ 5.03 µM) | 2 (≈ 5.03 µM) | 4 (≈ 10.1 µM) | 2 (≈ 5.03 µM) | 0.5 (≈ 1.26 µM) | 50 (≈ 126 µM) | 10 | 28 | 90 | 92 | 100 | 100 | 0 | 69 | 88 | 83 | 92 | 95 | MIC [2]: 32 µg/mL (≈ 80.5 µM); MIC [3]: 32 µg/mL (≈ 80.5 µM); MIC [4]: > 128 µg/mL; MIC [5]: 32 µg/mL (≈ 80.5 µM); MIC [6]: 32 µg/mL (≈ 80.5 µM); MIC [7]: 32 µg/mL (≈ 80.5 µM); MIC [8]: 32 µg/mL (≈ 80.5 µM); EC50 [22]: 51 µg/mL (≈ 128 µM)
2 | Clc1ccccc1C(c1ccccc1)(c1ccccc1)n1ccnc1 [CLOTRIMAZOLE] | – | 2 (≈ 5.8 µM) | 2 (≈ 5.8 µM) | 0.5 (≈ 1.45 µM) | 2 (≈ 5.8 µM) | 0.25 (≈ 0.725 µM) | 1 (≈ 2.9 µM) | 48 (≈ 139 µM) | 20 | 32 | 70 | 82 | 85 | 100 | 10 | 20 | 68 | 70 | 87 | 100 | EC50 [22]: 40 µg/mL (≈ 116 µM)
3 | Ic1ccc(-c2csc(N/N=C/c3cccc4ccccc34)n2)cc1 | 16 (≈ 35.1 µM) | 0.25 (≈ 0.549 µM) | 64 (≈ 141 µM) | 2 (≈ 4.39 µM) | 64 (≈ 141 µM) | 2 (≈ 4.39 µM) | 0.5 (≈ 1.1 µM) | 35 (≈ 76.9 µM) | 2 | 5 | 80 | 78 | 80 | 95 | 0 | 39 | 73 | 80 | 80 | 90 | MIC [2]: 16 µg/mL (≈ 35.1 µM); MIC [3]: 16 µg/mL (≈ 35.1 µM); MIC [4]: 16 µg/mL (≈ 35.1 µM); MIC [5]: > 128 µg/mL; MIC [6]: > 128 µg/mL; MIC [7]: 32 µg/mL (≈ 70.3 µM); MIC [8]: 32 µg/mL (≈ 70.3 µM); EC50 [22]: 40 µg/mL (≈ 87.8 µM)
4 | CCC(CC)=NNc1nc(-c2ccc(I)cc2)cs1 | 32 (≈ 83.1 µM) | 0.25 (≈ 0.649 µM) | 256 (≈ 664 µM) | 2 (≈ 5.19 µM) | 256 (≈ 664 µM) | 2 (≈ 5.19 µM) | 0.5 (≈ 1.3 µM) | 50 (≈ 130 µM) | 10 | 45 | 90 | 90 | 92 | 95 | 58 | 63 | 67 | 80 | 85 | 92 | MIC [2]: 32 µg/mL (≈ 83.1 µM); MIC [3]: 16 µg/mL (≈ 41.5 µM); MIC [4]: 16 µg/mL (≈ 41.5 µM); MIC [5]: > 128 µg/mL; MIC [6]: 32 µg/mL (≈ 83.1 µM); MIC [7]: 32 µg/mL (≈ 83.1 µM); MIC [8]: 32 µg/mL (≈ 83.1 µM)
